In the library only some 2.3% were active in any assay of this set; here they are far more common.
TRPC4 potent: positive allosteric modulators of TRPC4, primary screen, cell-based, mouse TRPC4beta, HEK293 mu-opioid, Fluo-4 calcium. Short transient receptor potential channel 4 (Mus musculus), Q9QUQ5. DAMGO EC20, Fluo-4 Ca2+ flux; active compounds read high. B-score at 10 µM. 310,000 tested, 0.42% active. AID 2227, 2009;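 active = B-score of calcium response area above 5 SD of library B-scores, with initial fluorescence ratio within 5 SD of library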;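 note: B-score of integrated fluorescence ratio over time as area under calcium response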
TRPC4 act: activators of mouse TRPC4 channel, primary screen, Fluo4 calcium, HEK293 TRPC4beta/mu-opioid cells; B-score at 10 µM; Fluo4 calcium fluorescence; active compounds read high; 310,000 tested, 0.49% active;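 active = B-score above 5 SD of library B-scores, and initial fluorescence ratio not above library mean plus 5 SD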;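 note: positive B-score marks a calcium rise read as TRPC4 activation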
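Material: HEK293 stable line with TRPC4beta plus mu-opioid receptor; technique: Fluo4 calcium-sensitive dye fluorescence, kinetic, 1 Hz baseline; timing: Fluo4 dye loading 45 min at room temperature, 110 s recording; controls: assay buffer as low control, maximal DAMGO as high control; read-out: integrated baseline-normalised fluorescence ratio, converted to per-well B score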
TRPC6 activator: mouse TRPC6 channel activators, primary screen, cell-based, HEK293, membrane potential dye | Short transient receptor potential channel 6 (Mus musculus), Q61143 | HEK293-TRPC6 membrane potential dye fluorescence; active compounds read high | B-score at 10 µM | 310,000 tested, 0.13% active;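 active = B-score of the integrated fluorescence ratio above library mean plus 3 SD, and starting fluorescence ratio within library mean plus 5 SD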;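 note: higher score means more depolarization so channel activation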
Target sequence (Q61143 whole entry, looked up): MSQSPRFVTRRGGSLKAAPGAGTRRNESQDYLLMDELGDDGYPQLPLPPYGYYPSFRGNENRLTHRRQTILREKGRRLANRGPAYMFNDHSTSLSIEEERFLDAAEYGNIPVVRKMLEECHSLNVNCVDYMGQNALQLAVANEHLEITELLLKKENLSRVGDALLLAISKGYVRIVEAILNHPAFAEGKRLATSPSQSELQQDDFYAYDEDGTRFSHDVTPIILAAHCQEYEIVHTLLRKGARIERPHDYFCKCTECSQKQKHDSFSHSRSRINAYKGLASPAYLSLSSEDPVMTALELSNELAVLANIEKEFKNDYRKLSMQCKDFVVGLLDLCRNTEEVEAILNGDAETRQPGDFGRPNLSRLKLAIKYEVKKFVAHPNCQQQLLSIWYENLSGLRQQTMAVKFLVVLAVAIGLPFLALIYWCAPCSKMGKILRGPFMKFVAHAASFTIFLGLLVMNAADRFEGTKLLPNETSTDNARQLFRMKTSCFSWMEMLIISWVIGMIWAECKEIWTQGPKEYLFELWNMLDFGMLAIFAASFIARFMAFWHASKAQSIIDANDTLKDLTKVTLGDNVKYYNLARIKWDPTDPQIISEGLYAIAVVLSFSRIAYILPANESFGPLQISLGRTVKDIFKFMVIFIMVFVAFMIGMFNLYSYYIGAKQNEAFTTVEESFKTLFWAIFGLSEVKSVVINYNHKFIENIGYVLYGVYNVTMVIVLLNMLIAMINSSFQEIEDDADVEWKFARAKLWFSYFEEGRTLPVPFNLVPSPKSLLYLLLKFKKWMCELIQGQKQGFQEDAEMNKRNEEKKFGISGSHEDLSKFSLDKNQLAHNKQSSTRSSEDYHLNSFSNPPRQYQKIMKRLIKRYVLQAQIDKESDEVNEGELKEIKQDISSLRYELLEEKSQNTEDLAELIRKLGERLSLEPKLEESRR
TRPC4 block: inhibitors of mouse TRPC4 channel, primary screen, Fluo4 calcium, HEK293 TRPC4beta/mu-opioid cells | DAMGO-evoked Fluo4 calcium flux; active compounds read low | B-score at 10 µM | 300,000 tested, 0.39% active;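 active = B-score over 3 SD under the library average, no early fluorescence shift, positive overall ratio signal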
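Signal: kinetic Fluo4 fluorescence imaging of calcium influx. Material: stable TRPC4beta/mu-opioid receptor HEK293 cells. Probe or stimulus: DAMGO in two steps, submaximal then maximal.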
TRPC6 inhibitor: mouse TRPC6 channel inhibitors, primary screen, cell-based, HEK293, membrane potential dye; Short transient receptor potential channel 6 (Mus musculus), Q61143; ACh-evoked depolarization; active compounds read low; B-score at 10 µM; 310,000 tested, 1.1% active;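 active = B-score under library mean minus 3 SD, initial fluorescence not abnormally high, positive integrated signal ratio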;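 note: B-score derived from integrated fluorescence ratio over the kinetic read; more negative B-score means stronger inhibition of depolarization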
HEK293 TRPC6 ctr: parental HEK293 membrane potential modulation, confirmation, counter-screen for TRPC6 modulator project, cell-based | AID 488924, 2010 | membrane potential dye fluorescence | 2,400 tested, 51% active | membrane potential signal change, % at 10 µM | shares compounds with TRPC6 inhibitor;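 active = membrane potential signal moves up or down beyond 5 SD from buffer-only wells, on both duplicate plates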
HEK293 MPD ctr 2: parental HEK293 nonspecific activity of TRPC6 modulators, second screen. inhibition, % at 10 µM. AID 488926. shares compounds with TRPC6 inhibitor. 2,400 tested, 14% active. membrane potential dye fluorescence; after compound, maximal acetylcholine stimulation;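 active = membrane potential signal drops by more than 5 SD from the mean control signal, in both duplicate plates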;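 note: plate controls were acetylcholine ECmax control wells for no effect and buffer only wells for full effect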
TRPC4/MOR mod: TRPC4 modulation by TRPC6 hit compounds, confirmation, selectivity assay for TRPC6 modulator project, cell-based, HEK293 TRPC4/mu-opioid, membrane potential dye, mouse | shares compounds with TRPC6 inhibitor | membrane potential fluorescence | percent change from control (negative = decrease, positive = increase), % at 10 µM | 2,400 tested, 69% active | AID 488927, 2010;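 active = membrane potential signal moved up or down beyond 5 SD of buffer control wells, in both duplicate plates, actives on both sides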;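 note: plate controls were assay buffer wells for no effect and DAMGO maximal-effect wells for full effect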
TRPC4/MOR inh 2: mouse TRPC4 off-target activity of TRPC6 modulators, second screen; shares compounds with TRPC6 inhibitor; HEK293 TRPC4/mu-opioid, membrane potential dye fluorescence; stimulated with maximal-effect DAMGO; inhibition, % at 10 µM; 2,400 tested, 55% active; AID 488928;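 active = drop in membrane potential signal beyond 5 SD of the control wells in both duplicate plates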;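 note: TRPC4 counter screen for TRPC6 hits run under conditions tuned for TRPC6 not TRPC4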
TRPC6 inh conf: mouse TRPC6 channel inhibitors, confirmation, HEK293 cells, membrane potential dye, duplicate; 3,300 tested, 43% active; ACh-evoked depolarization; shares compounds with TRPC6 inhibitor; inhibition, % at 10 µM;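 active = fluorescence ratio falls more than 5 SD below the full-stimulation control mean, in both duplicate runs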;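 note: integrated fluorescence ratio of peak minus minimum over baseline after agonist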
TRPC6 act confirm: mouse TRPC6 channel activators, confirmation, HEK293 cells, membrane potential dye, duplicate | shares compounds with TRPC6 inhibitor | HEK293-TRPC6 membrane potential dye fluorescence, FDSS | activation, % at 10 µM | 2,800 tested, 11% active;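 active = ratio signal rise beyond 5 SD above unstimulated control wells' mean, seen in both duplicate runs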;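 note: plate controls were buffer EC0 wells for no effect and acetylcholine ECmax response for full effect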
Numbers without * were called inactive.

For CCOc1ccccc1N1CCN(C/C=C/c2ccc(N(C)C)cc2)CC1 the results were TRPC4 potent inactive, TRPC4 act inactive, TRPC6 activator inactive, TRPC4 block inactive, TRPC6 inhibitor -6.48*, HEK293 TRPC6 ctr inactive, HEK293 MPD ctr 2 inactive, TRPC4/MOR mod inactive, TRPC4/MOR inh 2 66.5%*, TRPC6 inh conf 49.5%* and TRPC6 act confirm inactive.
`CSc1nc(N)c2c3c(sc2n1)CN(C)CC3` gave TRPC4 potent inactive, TRPC4 act inactive, TRPC6 activator inactive, TRPC4 block inactive, TRPC6 inhibitor -7.04*, HEK293 TRPC6 ctr -123.5%*, HEK293 MPD ctr 2 inactive, TRPC4/MOR mod -25.0%*, TRPC4/MOR inh 2 inactive, TRPC6 inh conf inactive and TRPC6 act confirm inactive.
For Cc1cc(NCCCn2ccnc2)n2nc(-c3ccc(F)cc3)cc2n1 the results were TRPC4 potent inactive, TRPC4 act inactive, TRPC6 activator inactive, TRPC4 block inactive, TRPC6 inhibitor -10*, HEK293 TRPC6 ctr -299.5%*, HEK293 MPD ctr 2 92.5%*, TRPC4/MOR mod -53.5%*, TRPC4/MOR inh 2 62.0%*, TRPC6 inh conf 72.0%* and TRPC6 act confirm inactive.
Screening Cc1cccn2c(=O)nc(SCC(=O)N3CCC(Cc4ccccc4)CC3)nc12 returned TRPC4 potent inactive, TRPC4 act inactive, TRPC6 activator inactive, TRPC4 block inactive and TRPC6 inhibitor inactive.
For COc1ccccc1N(CC(=O)NC1CCCCC1)S(=O)(=O)c1ccccc1 the results were TRPC4 potent inactive, TRPC4 act inactive, TRPC6 activator inactive, TRPC4 block inactive, TRPC6 inhibitor -5.1*, HEK293 TRPC6 ctr 474.5%*, HEK293 MPD ctr 2 inactive, TRPC4/MOR mod 208.5%*, TRPC4/MOR inh 2 37.5%* and TRPC6 inh conf inactive.
CNCCCOc1cccc(Oc2ccccc2)c1 was read as TRPC4 potent 10*, TRPC4 act inactive, TRPC6 activator inactive, TRPC4 block inactive, TRPC6 inhibitor -5.11*, HEK293 TRPC6 ctr 100.0%*, HEK293 MPD ctr 2 inactive, TRPC4/MOR mod 12.5%*, TRPC4/MOR inh 2 35.0%*, TRPC6 inh conf 52.5%* and TRPC6 act confirm inactive.
`Cc1c(NC(=O)C(C)OC(=O)c2ccc(NC(=O)CC#N)cc2)c(=O)n(-c2ccccc2)n1C` (stereo not drawn) gave TRPC4 potent inactive, TRPC4 act inactive, TRPC6 activator inactive, TRPC4 block inactive and TRPC6 inhibitor inactive.

Assay outcomes as filed in PubChem BioAssay.
